≈ marks a conversion by molar mass, not a printed value.
Legend:
Salmonella typhi = test: Antibacterial activity against Salmonella typhi after 18 hrs by serial dilution method; type: functional, Salmonella enterica subsp. enterica serovar Typhi; details: Salmonella enterica
Summary of the method: (§1)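 MICs by serial dilution on nutrient agar. Inoculum 0.001 mL of undiluted overnight broth culture. Plates incubated 18 h at 37 °C before reading. The S. aureus Russell strain produces β-lactamase and resists benzylpenicillin.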

Proteus mirabilis = test: Antibacterial activity against Proteus mirabilis after 18 hrs by serial dilution method; type: functional
Summary of the method: (§2)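 MICs by serial dilution on nutrient agar. Inoculum 0.001 mL of undiluted overnight broth culture. Plates incubated at 37 °C for 18 h before reading.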

Staphylococcus aureus [1] = test: Antibacterial activity against beta-lactamase producing benzylpenicillin-resistant Staphylococcus aureus Russell after 18 hrs by serial dilution method; type: functional; summary of the method: as §1
Klebsiella aerogenes = test: Antibacterial activity against Klebsiella aerogenes after 18 hrs by serial dilution method; type: functional; summary of the method: as §2
Escherichia coli = test: Antibacterial activity against Escherichia coli after 18 hrs by serial dilution method; type: functional; summary of the method: as §2
Shigella sonnei = test: Antibacterial activity against Shigella sonnei after 18 hrs by serial dilution method; type: functional; summary of the method: as §2
Staphylococcus aureus [2] = test: Antibacterial activity against Staphylococcus aureus Oxford after 18 hrs by serial dilution method; type: functional; summary of the method: as §2
[3] = Drug level in mouse blood at 50 mg/kg, iv after 30 mins by microbiological assay; type: ADME, organism-based; parameters: dose 50 mg/kg, route intravenous; details: read-out: Drug uptake
Summary of the method: (§3)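 Mice given a single 50 mg/kg dose by the route in the line. Groups of five killed at each time point and blood taken from the cut axilla, heparinized and stored at 4 °C. Blood assayed the same day by large-plate microbiological assay with Sarcina lutea NCTC 8340, overnight at 30 °C. Standards made in mouse blood, with pH 7.2 phosphate-buffered saline as diluent.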

[4] = Drug level in mouse blood at 50 mg/kg, sc after 30 mins by microbiological assay; type: ADME, organism-based; parameters: dose 50 mg/kg, route subcutaneous; details: read-out: Drug uptake; summary of the method: as §3
[5] = Drug level in mouse blood at 50 mg/kg, iv after 1 hr by microbiological assay; type: ADME, organism-based; parameters: dose 50 mg/kg, route intravenous; details: read-out: Drug uptake; summary of the method: as §3
[6] = Drug level in mouse blood at 50 mg/kg, iv after 20 mins by microbiological assay; type: ADME, organism-based; parameters: dose 50 mg/kg, route intravenous; details: read-out: Drug uptake; summary of the method: as §3
[7] = Drug level in mouse blood at 50 mg/kg, iv after 10 mins by microbiological assay; type: ADME, organism-based; parameters: dose 50 mg/kg, route intravenous; details: read-out: Drug uptake; summary of the method: as §3
[8] = Drug level in mouse blood at 50 mg/kg, sc after 1 hr by microbiological assay; type: ADME, organism-based; parameters: dose 50 mg/kg, route subcutaneous; details: read-out: Drug uptake; summary of the method: as §3
[9] = Drug level in mouse blood at 50 mg/kg, iv after 2 hrs by microbiological assay; type: ADME, organism-based; parameters: dose 50 mg/kg, route intravenous; details: read-out: Drug uptake; summary of the method: as §3
[10] = Drug level in mouse blood at 50 mg/kg, sc after 2 hrs by microbiological assay; type: ADME, organism-based; parameters: dose 50 mg/kg, route subcutaneous; details: read-out: Drug uptake; summary of the method: as §3
[11] = Drug level in mouse blood at 50 mg/kg, sc after 10 mins by microbiological assay; type: ADME, organism-based; parameters: dose 50 mg/kg, route subcutaneous; details: read-out: Drug uptake; summary of the method: as §3
[12] = Drug level in mouse blood at 50 mg/kg, iv after 4 hrs by microbiological assay; type: ADME, organism-based; parameters: dose 50 mg/kg, route intravenous; details: read-out: Drug uptake; summary of the method: as §3
[13] = Drug level in mouse blood at 50 mg/kg, sc after 20 mins by microbiological assay; type: ADME, organism-based; parameters: dose 50 mg/kg, route subcutaneous; details: read-out: Drug uptake; summary of the method: as §3
[14] = Drug level in mouse blood at 50 mg/kg, sc after 4 hrs by microbiological assay; type: ADME, organism-based; parameters: dose 50 mg/kg, route subcutaneous; details: read-out: Drug uptake; summary of the method: as §3
[15] = Drug level in mouse blood at 50 mg/kg, po after 2 hrs by microbiological assay; type: ADME, organism-based; parameters: dose 50 mg/kg, route oral; details: read-out: Drug uptake; summary of the method: as §3
[16] = Drug level in mouse blood at 50 mg/kg, po after 4 hrs by microbiological assay; type: ADME, organism-based; parameters: dose 50 mg/kg, route oral; details: read-out: Drug uptake; summary of the method: as §3
[17] = Drug level in mouse blood at 50 mg/kg, po after 20 mins by microbiological assay; type: ADME, organism-based; parameters: dose 50 mg/kg, route oral; details: read-out: Drug uptake; summary of the method: as §3
[18] = Drug level in mouse blood at 50 mg/kg, po after 30 mins by microbiological assay; type: ADME, organism-based; parameters: dose 50 mg/kg, route oral; details: read-out: Drug uptake; summary of the method: as §3
[19] = Drug level in mouse blood at 50 mg/kg, po after 10 mins by microbiological assay; type: ADME, organism-based; parameters: dose 50 mg/kg, route oral; details: read-out: Drug uptake; summary of the method: as §3
[20] = Drug level in mouse blood at 50 mg/kg, po after 1 hr by microbiological assay; type: ADME, organism-based; parameters: dose 50 mg/kg, route oral; details: read-out: Drug uptake; summary of the method: as §3

Compound	MIC (Salmonella typhi) [µg/mL]	MIC (Proteus mirabilis) [µg/mL]	MIC (Staphylococcus aureus [1]) [µg/mL]	MIC (Klebsiella aerogenes) [µg/mL]	MIC (Escherichia coli) [µg/mL]	MIC (Shigella sonnei) [µg/mL]	MIC (Staphylococcus aureus [2]) [µg/mL]	concentration at 0.5 h [4] [ng/mL]	concentration at 1 h [8] [ng/mL]	concentration at 2 h [10] [ng/mL]	concentration at 10 min [11] [µg/mL]	concentration at 20 min [13] [µg/mL]	concentration at 4 h [14] [ng/mL]	further results
N[C@@H](C(=O)N[C@@H]1C(=O)N2C(C(=O)O)=C(CC3CCCCO3)CS[C@H]12)c1ccccc1 (stereo not given in full)	25 (≈ 57.9 µM)	> 50	5 (≈ 11.6 µM)	10 (≈ 23.2 µM)	> 50	25 (≈ 57.9 µM)	5 (≈ 11.6 µM)							
Cn1cccc1CC1=C(C(=O)O)N2C(=O)[C@@H](NC(=O)[C@H](N)c3ccccc3)[C@H]2SC1	50 (≈ 117 µM)	500 (≈ 1170 µM)	50 (≈ 117 µM)	500 (≈ 1170 µM)	500 (≈ 1170 µM)	500 (≈ 1170 µM)	1.25 (≈ 2.93 µM)							
N[C@@H](C(=O)N[C@@H]1C(=O)N2C(C(=O)O)=C(Cc3ccccc3C(F)(F)F)CS[C@H]12)c1ccccc1	> 100	> 100	5 (≈ 10.2 µM)	> 100	> 100	> 100	0.5 (≈ 1.02 µM)							
O=C(Cc1cccs1)N[C@@H]1C(=O)N2C(C(=O)[O-])=C(C[n+]3ccccc3)CS[C@H]12 [CEPHALORIDINE]								18500	5600	710	32.8	24.4	< 200	concentration at 0.5 h [3]: 14300 ng/mL; concentration at 1 h [5]: 2900 ng/mL; concentration at 20 min [6]: 23.2 µg/mL; concentration at 10 min [7]: 48.8 µg/mL; concentration at 2 h [9]: 320 ng/mL; concentration at 4 h [12]: < 50 ng/mL
N[C@@H](C(=O)N[C@@H]1C(=O)N2C(C(=O)O)=C(Cc3ccccn3)CS[C@H]12)c1ccccc1	12.5 (≈ 29.4 µM)	50 (≈ 118 µM)	12.5 (≈ 29.4 µM)	> 500	50 (≈ 118 µM)	25 (≈ 58.9 µM)	1.25 (≈ 2.94 µM)							
N[C@@H](C(=O)N[C@@H]1C(=O)N2C(C(=O)O)=C(Cc3cncc(C(=O)O)c3)CS[C@H]12)c1ccccc1	2.5 (≈ 5.34 µM)	1.25 (≈ 2.67 µM)	12.5 (≈ 26.7 µM)	1.25 (≈ 2.67 µM)	12.5 (≈ 26.7 µM)	12.5 (≈ 26.7 µM)	1.25 (≈ 2.67 µM)	35800	12200	2000	70.4	54	< 400	concentration at 2 h [15]: 600 ng/mL; concentration at 4 h [16]: < 400 ng/mL; concentration at 20 min [17]: 850 ng/mL; concentration at 0.5 h [18]: 1700 ng/mL; concentration at 10 min [19]: 550 ng/mL; concentration at 1 h [20]: 1500 ng/mL
N[C@@H](C(=O)N[C@@H]1C(=O)N2C(C(=O)O)=C(Cc3ccccc3C(=O)O)CS[C@H]12)c1ccccc1	50 (≈ 107 µM)		12.5 (≈ 26.7 µM)			12.5 (≈ 26.7 µM)		58000	49200	40600	63.2	66	31200	concentration at 2 h [15]: 2800 ng/mL; concentration at 4 h [16]: 3200 ng/mL; concentration at 0.5 h [3]: 75400 ng/mL; concentration at 20 min [17]: 1400 ng/mL; concentration at 0.5 h [18]: 2400 ng/mL; concentration at 10 min [19]: 1100 ng/mL; concentration at 1 h [5]: 64400 ng/mL; concentration at 20 min [6]: 83.6 µg/mL; concentration at 10 min [7]: 102 µg/mL; concentration at 2 h [9]: 29100 ng/mL; concentration at 1 h [20]: 3200 ng/mL; concentration at 4 h [12]: 18100 ng/mL

— ChEMBL document CHEMBL3244187, “Structure--activity relationships in cephalosporins prepared from penicillins. 2. Analogues of cephalexin substituted in the 3-methyl group” (J Med Chem, 1977)
